# ChEMBL document CHEMBL1134291, “The synthesis of a prodrug of doxorubicin designed to provide reduced systemic toxicity and greater target efficacy” (J Med Chem, 2001)
# *1 amine or outer side, *2 acyl side, *3 side chain or, on linkers, in order; H or OH if unused. Where a SMILES comes first, the peptide text is derived from it. [ ]: non-standard residue; d: D form. The star is where a group is joined. Doxorubicin(3'-N) = COc1cccc2c1C(=O)c1c(O)c3c(c(O)c1C2=O)C[C@@](O)(C(=O)CO)C[C@@H]3O[C@H]1C[C@H](N*)[C@H](O)[C@H](C)O1; X1 = COc1cccc2c1C(=O)c1c(O)c3c(c(O)c1C2=O)C[C@@](O)(C(=O)CO)C[C@@H]3OC1CC(N*)C(O)C(C)O1; Glutaryl = O=C(CCCC(=O)[*:2])[*:1]; Hyp = O=C(O)[C@@H]1C[C@@H](O)CN1; Chg = N[C@H](C(=O)O)C1CCCCC1; Orn = NCCC[C@H](N)C(=O)O
# Experiments:
# LNCaP [1] = assay: Concentration required to kill 50% of tumor cells in PSA producing LNCaP human prostate cancer cell line; type: functional, cell-based
# LNCaP [2] = assay: Percentage PSA reduction relative to vehicle control following intraperitoneal injection of conjugate dose for 5 consecutive days to nude mice bearing LNCaP tumor xenografts; type: functional, Homo sapiens
# Mus musculus [3] = assay: Maximum nonlethal drug dose which could be administered (ip) to non tumor bearing nude mice for 5 consecutive days; type: functional
# Mus musculus [4] = assay: Percentage weight reduction relative to vehicle control following intraperitoneal (ip) injection of conjugate dose for 5 consecutive days to nude mice bearing LNCaP tumor xenografts( 7.6 umol/kg dose); type: functional
# DuPro = assay: Concentration required to kill 50% of tumor cells in PSA nonproducing DuPRO human prostate cancer cell line; type: functional, cell-based
# PSA = assay: Time required for PSA to hydrolyze 50% (t1/2); type: ADME; conditions: PSA (enzyme)
# Mus musculus [5] = assay: Percentage weight reduction relative to vehicle control following intraperitoneal (ip) injection of conjugate dose for 5 consecutive days to nude mice bearing LNCaP tumor xenografts(14.8 umol/kg dose); type: functional
# Mus musculus [6] = assay: Percentage weight reduction relative to vehicle control following intraperitoneal (ip) injection of conjugate dose for 5 consecutive days to nude mice bearing LNCaP tumor xenografts( 22.7 umol/kg dose); type: functional
# Method in brief: (§1)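 Nude mice carrying xenografts of PSA-secreting human prostate LNCaP cells received the conjugate intraperitoneally once daily for 5 consecutive days. Circulating PSA and tumor weight were each expressed as percent reduction against vehicle-treated controls.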
# Mus musculus [7] = assay: Percentage weight reduction relative to vehicle control following intraperitoneal (ip) injection of conjugate dose for 5 consecutive days to nude mice bearing LNCaP tumor xenografts(36.6 umol/kg dose); type: functional; method in brief: as §1
# Mus musculus [8] = assay: Percentage weight reduction relative to vehicle control following intraperitoneal (ip) injection of conjugate dose for 5 consecutive days to nude mice bearing LNCaP tumor xenografts( 22.4 umol/kg dose); type: functional
# Mus musculus [9] = assay: Percentage weight reduction relative to vehicle control following intraperitoneal (ip) injection of conjugate dose for 5 consecutive days to nude mice bearing LNCaP tumor xenografts( 29.0 umol/kg dose); type: functional
# Mus musculus [10] = assay: Percentage weight reduction relative to vehicle control following intraperitoneal (ip) injection of conjugate dose for 5 consecutive days to nude mice bearing LNCaP tumor xenografts( 29.3 umol/kg dose); type: functional
# Mus musculus [11] = assay: Percentage weight reduction relative to vehicle control following intraperitoneal (ip) injection of conjugate dose for 5 consecutive days to nude mice bearing LNCaP tumor xenografts( 21.5 umol/kg dose); type: functional
# Mus musculus [12] = assay: Percentage weight reduction relative to vehicle control following intraperitoneal (ip) injection of conjugate dose for 5 consecutive days to nude mice bearing LNCaP tumor xenografts (2.8 umol/kg dose); type: functional
Compound,EC50 (LNCaP [1]) [µM],Reduction (LNCaP [2]) [%],MTD (Mus musculus [3]) [µM/kg],EC50 (DuPro) [µM],half-life (PSA) [h],other results
COc1cccc2c1C(=O)c1c(O)c3c(c(O)c1C2=O)C[C@@](O)(C(=O)CO)C[C@@H]3OC1CC(NC(=O)[C@H](N)CC(C)C)C(O)C(C)O1 (stereo not given in full),6.7,10,7.6,14,–,Reduction (Mus musculus [4]): -5%
COc1cccc2c1C(=O)c1c(O)c3c(c(O)c1C2=O)C[C@@](O)(C(=O)CO)C[C@@H]3O[C@H]1C[C@H](NC(=O)[C@H](C)NC(=O)[C@H](C)NC(=O)[C@H](C)NC(C)=O)[C@H](O)[C@H](C)O1,> 100,–,–,> 100,–,–
COc1cccc2c1C(=O)c1c(O)c3c(c(O)c1C2=O)C[C@@](O)(C(=O)CO)C[C@@H]3OC1CC(NC(=O)[C@H](CC(C)C)NC(=O)[C@H](CO)NC(=O)[C@H](CCC(N)=O)NC(=O)[C@H](Cc2ccc(O)cc2)NC(=O)[C@H](CO)NC(=O)[C@H](C)NC(=O)[C@H](CCCN)NC(C)=O)C(O)C(C)O1 (stereo not given in full),7.3,70,29.7,> 100,0.667,Reduction (Mus musculus [5]): 57%
COc1cccc2c1C(=O)c1c(O)c3c(c(O)c1C2=O)C[C@@](O)(C(=O)CO)C[C@@H]3OC1CC(NC(=O)[C@H](CC(C)C)NC(=O)[C@H](CO)NC(=O)[C@@H](CCC(N)=O)NC(=O)[C@@H](NC(=O)[C@H](CO)NC(=O)[C@H](C)NC(=O)C2CC(O)CN2C(C)=O)C2CCCCC2)C(O)C(C)O1 (stereo not given in full),4.5,96,22.7,> 100,0.333,Reduction (Mus musculus [6]): 81%
COc1cccc2c1C(=O)c1c(O)c3c(c(O)c1C2=O)C[C@@](O)(C(=O)CO)C[C@@H]3O[C@H]1C[C@H](NC(=O)[C@H](CC(C)C)NC(=O)[C@H](CO)NC(=O)[C@H](C)NC(=O)[C@H](CO)NC(=O)[C@H](CCC(N)=O)NC(=O)[C@H](Cc2ccc(O)cc2)NC(=O)[C@H](CO)NC(=O)[C@H](C)NC(=O)[C@H](CCCCN)NC(=O)[C@H](CC(N)=O)NC(=O)[C@H](C)NC(C)=O)[C@H](O)[C@H](C)O1 (Ac-ANKASYQSASL-{Doxorubicin(3'-N)}),12.5,–,–,> 100,0.5,–
COc1cccc2c1C(=O)c1c(O)c3c(c(O)c1C2=O)C[C@@](O)(C(=O)CO)C[C@@H]3O[C@H]1C[C@H](NC(=O)[C@H](CC(C)C)NC(=O)[C@H](CO)NC(=O)[C@H](CO)NC(=O)[C@H](CCC(N)=O)NC(=O)[C@H](Cc2ccc(O)cc2)NC(=O)[C@H](CO)NC(=O)[C@H](C)NC(=O)[C@H](CCCCN)NC(=O)[C@H](CC(N)=O)NC(=O)[C@H](C)NC(C)=O)[C@H](O)[C@H](C)O1 (Ac-ANKASYQSSL-{Doxorubicin(3'-N)}) [listing 1 of 2 here],6.3,–,–,> 100,–,–
COc1cccc2c1C(=O)c1c(O)c3c(c(O)c1C2=O)C[C@@](O)(C(=O)CO)C[C@@H]3O[C@H]1C[C@H](NC(=O)[C@H](CC(C)C)NC(=O)[C@H](CO)NC(=O)[C@H](CO)NC(=O)[C@H](CCC(N)=O)NC(=O)[C@H](Cc2ccc(O)cc2)NC(=O)[C@H](CO)NC(=O)[C@H](C)NC(=O)[C@H](CCCCN)NC(=O)[C@H](CC(N)=O)NC(=O)[C@H](C)NC(C)=O)[C@H](O)[C@H](C)O1 (Ac-ANKASYQSSL-{Doxorubicin(3'-N)}) [listing 2 of 2 here],–,87,>36.6,–,–,Reduction (Mus musculus [7]): 81%
COc1cccc2c1C(=O)c1c(O)c3c(c(O)c1C2=O)C[C@@](O)(C(=O)CO)C[C@@H]3O[C@H]1C[C@H](NC(=O)[C@H](CC(C)C)NC(=O)[C@H](CO)NC(=O)[C@H](CO)NC(=O)[C@H](CO)NC(=O)[C@H](CCC(N)=O)NC(=O)[C@H](Cc2ccc(O)cc2)NC(=O)[C@H](CO)NC(=O)[C@H](C)NC(=O)[C@H](CCCCN)NC(=O)[C@H](CC(N)=O)NC(=O)[C@H](C)NC(C)=O)[C@H](O)[C@H](C)O1 (Ac-ANKASYQSSSL-{Doxorubicin(3'-N)}),7,–,–,117,0.5,–
COc1cccc2c1C(=O)c1c(O)c3c(c(O)c1C2=O)C[C@@](O)(C(=O)CO)C[C@@H]3OC1CC(NC(=O)[C@H](CC(C)C)NC(=O)[C@H](CO)NC(=O)[C@H](CCC(N)=O)NC(=O)[C@H](Cc2ccc(O)cc2)NC(=O)[C@H](CO)NC(=O)[C@H](C)NC(=O)[C@H](CCCCN)NC(C)=O)C(O)C(C)O1 (stereo not given in full) (Ac-KASYQSL-X1),4.8,–,–,100,0.5,–
COc1cccc2c1C(=O)c1c(O)c3c(c(O)c1C2=O)C[C@@](O)(C(=O)CO)C[C@@H]3OC1CC(NC(=O)[C@H](CC(C)C)NC(=O)[C@H](CO)NC(=O)[C@H](CCC(N)=O)NC(=O)[C@@H](NC(=O)[C@H](CO)NC(=O)[C@H](C)NC(=O)[C@H](CCCCN)NC(C)=O)C2CCCCC2)C(O)C(C)O1 (stereo not given in full) (Ac-KAS[Chg]QSL-X1) [listing 1 of 2 here],4.5,–,–,> 100,–,–
COc1cccc2c1C(=O)c1c(O)c3c(c(O)c1C2=O)C[C@@](O)(C(=O)CO)C[C@@H]3OC1CC(NC(=O)[C@H](CC(C)C)NC(=O)[C@H](CO)NC(=O)[C@H](CCC(N)=O)NC(=O)[C@@H](NC(=O)[C@H](CO)NC(=O)[C@H](C)NC(=O)[C@H](CCCCN)NC(C)=O)C2CCCCC2)C(O)C(C)O1 (stereo not given in full) (Ac-KAS[Chg]QSL-X1) [listing 2 of 2 here],–,95,29.9,–,–,Reduction (Mus musculus [8]): 73%
COc1cccc2c1C(=O)c1c(O)c3c(c(O)c1C2=O)C[C@@](O)(C(=O)CO)C[C@@H]3OC1CC(NC(=O)[C@H](CC(C)C)NC(=O)[C@H](CO)NC(=O)[C@H](CO)NC(=O)[C@H](CO)NC(=O)[C@H](CCC(N)=O)NC(=O)[C@H](Cc2ccc(O)cc2)NC(=O)[C@H](CCCCN)NC(C)=O)C(O)C(C)O1 (stereo not given in full) (Ac-KYQSSSL-X1),6.9,90,32.6,> 100,1,Reduction (Mus musculus [9]): 70%
COc1cccc2c1C(=O)c1c(O)c3c(c(O)c1C2=O)C[C@@](O)(C(=O)CO)C[C@@H]3OC1CC(NC(=O)[C@H](CC(C)C)NC(=O)[C@H](CO)NC(=O)[C@H](CCC(N)=O)NC(=O)[C@@H](NC(=O)[C@H](CO)NC(=O)[C@H](C)NC(=O)[C@@H]2CCCN2C(C)=O)C2CCCCC2)C(O)C(C)O1 (stereo not given in full) (Ac-PAS[Chg]QSL-X1),7.4,–,–,> 100,0.75,–
COc1cccc2c1C(=O)c1c(O)c3c(c(O)c1C2=O)C[C@@](O)(C(=O)CO)C[C@@H]3OC1CC(NC(=O)[C@H](CC(C)C)NC(=O)[C@H](CO)NC(=O)[C@H](CO)NC(=O)[C@H](CO)NC(=O)[C@H](CCC(N)=O)NC(=O)[C@H](Cc2ccc(O)cc2)NC(=O)[C@H](CCCN)NC(C)=O)C(O)C(C)O1 (stereo not given in full) (Ac-[Orn]YQSSSL-X1),7,93,33,> 100,2,Reduction (Mus musculus [10]): 80%
COc1cccc2c1C(=O)c1c(O)c3c(c(O)c1C2=O)C[C@@](O)(C(=O)CO)C[C@@H]3O[C@H]1C[C@H](NC(=O)[C@H](CC(C)C)NC(=O)[C@H](CO)NC(=O)[C@H](CCC(N)=O)NC(=O)[C@@H](NC(=O)[C@H](CO)NC(=O)[C@H](C)NC(=O)[C@@H]2C[C@@H](O)CN2C(=O)CCCC(=O)O)C2CCCCC2)[C@H](O)[C@H](C)O1 (Glutaryl-[Hyp]AS[Chg]QSL-{Doxorubicin(3'-N)}) [listing 1 of 2 here],5,–,–,> 100,0.5,–
COc1cccc2c1C(=O)c1c(O)c3c(c(O)c1C2=O)C[C@@](O)(C(=O)CO)C[C@@H]3O[C@H]1C[C@H](NC(=O)[C@H](CC(C)C)NC(=O)[C@H](CO)NC(=O)[C@H](CCC(N)=O)NC(=O)[C@@H](NC(=O)[C@H](CO)NC(=O)[C@H](C)NC(=O)[C@@H]2C[C@@H](O)CN2C(=O)CCCC(=O)O)C2CCCCC2)[C@H](O)[C@H](C)O1 (Glutaryl-[Hyp]AS[Chg]QSL-{Doxorubicin(3'-N)}) [listing 2 of 2 here],–,95,28.6,–,–,Reduction (Mus musculus [11]): 87%
COc1cccc2c1C(=O)c1c(O)c3c(c(O)c1C2=O)C[C@@](O)(C(=O)CO)C[C@@H]3O[C@H]1C[C@H](N)[C@H](O)[C@H](C)O1 [DOXORUBICIN],0.7,16,2.8,1.8,–,Reduction (Mus musculus [12]): 6%
Ac-ANKASYQSASTE-NH2,–,–,–,–,0.833,–
Ac-ANKASYQSSSTE-NH2,–,–,–,–,1.75,–
Ac-ANKISYQSAKTE-NH2,–,–,–,–,2.08,–
Ac-ANKISYQSASTE-NH2,–,–,–,–,2.42,–
Ac-ANKISYQSSKTE-NH2,–,–,–,–,1.83,–
Ac-ANKISYQSSSTE-NH2,–,–,–,–,> 4,–
Ac-ANKISYYSSSTE-NH2,–,–,–,–,2.5,–
H-ANKISYQSS-OH,–,–,–,–,> 4,–
H-ANKISYQSSSTE-OH,–,–,–,–,1.75,–
H-SQKANKISYQSSSTEERRLHYGENG-OH,–,–,–,–,0.417,–
H-SYQSSSTE-OH,–,–,–,–,> 3,–
